Test [1] in a line: Her2 expression decrease, cell viability multiplex – SKBR3 breast tumor cells, AlphaScreen, ATP viability, primary screen (AID 461;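 active means Her2 level under about 52% in both replicate screens, with viability over 70% of control, limit read from the data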;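 on Her2 level: lower value means less Her2 protein in the cells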;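 on viability: percent of carrier control wells set as 100% viability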). The following applies: SKBR3 Her2 protein level, 18-24 h, measured here: SKBR3 viability, ATP luminescence, at 10 µM.
In test [2] the target is Receptor tyrosine-protein kinase erbB-2 (Homo sapiens) (UniProt P04626). The test is described as above. The following applies: 18-24 h, at 10 µM, stronger effect = lower value.
A short description of test [3]: reduced viability of SK-BR-3 breast cancer cells – cell-based, 24 h, human, pilot screen (AID 572;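 active means viability at or below 10% of carrier control in both of two separate runs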;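 further: compound exposure lasted between 18 and 24 h rather than exactly 24 h; 100% = carrier-treated control wells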). The following applies: SK-BR-3 viability, CellTiter-Glo luminescence, at 10 µM, stronger effect = lower value. In general terms: ATP-based viability assays read luminescence as a measure of living cells.
The nature of test [4]: HUVEC growth inhibition – cell-based, human, primary screen (AID 575;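 active means viability at or below 30% in both replicate assays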;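 further: 100% = median of untreated cell wells with 0.1% DMSO on each plate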). Particulars: HUVEC proliferation, CellTiter-Glo luminescence, 72 h; at 10 µM; stronger effect = lower value. A digest of the protocol: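 Test system: primary human umbilical vein endothelial cells; medium: endothelial basal medium with 2% FBS plus growth supplements; dosing: 10 µM compound only; times: 72 h treatment at 37 °C; signal: CTG luminescence; read-out: % viability relative to median vehicle-well signal on each plate; control set: vehicle and MePR control wells; plate: 384-well, collagen-coated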

Test [5] can be described thus: H69AR cell proliferation blockers – human, duplicate replicates, primary screen (AID 580;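 active means viability at or under a set limit in both replicates, limit being median viability minus 3 SD, cut at about 48% in these data, passing the limit was not always enough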;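 further: 100% = mean luminescence of untreated wells and 0% = no signal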). Particulars: H69AR lung tumor cells viability, ATP luminescence, 72 h; at 10 µM; stronger effect = lower value.
Test [6] is described as follows: MRP1 drug-resistance reversers in H69AR cells – cell-based, doxorubicin co-treatment, pilot screen (AID 601). The following applies: CellTiter-Glo, 72 h, at 10 µM; for differential viability (reversal): stronger effect = higher value.
Test [7] is described as follows: yeast transport mutant growth inhibition pilot in 384-well plates, post-Golgi transport modulator project (AID 636; in the data active means inhibition above about 31%). Particulars: absorbance 615 nm, about 18 h, stronger effect = higher value.
A short description of test [8]: growth suppression of yeast trafficking mutant, preliminary HTS, modulators of trafficking downstream of Golgi apparatus project, 1536-format plate, OD 615 nm (AID 637; in the data active means inhibition above about 30%). Particulars: yeast transport mutant growth, absorbance 615 nm, 18 h; stronger effect = higher value.
[9] abbreviates: H69AR cells + 2 uM doxorubicin, measured here: viability with 2 uM doxorubicin, stronger effect = lower value.
Setting [10] is: H69AR cells, compound alone cytotoxicity.

Results on 15 compounds are retold here after PubChem BioAssay.

Activity calls are given as the source filed them.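 How the source made its calls, unless noted: active means viability loss from added drug above about 55%, and viability with drug at most 40%, in both replicates (limit read from the data, passing the limit was not always enough); inconclusive means both conditions met in only one replicate; inactive means neither replicate meets both conditions.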

Sequence of Receptor tyrosine-protein kinase erbB-2 (Homo sapiens) (P04626 whole entry, looked up): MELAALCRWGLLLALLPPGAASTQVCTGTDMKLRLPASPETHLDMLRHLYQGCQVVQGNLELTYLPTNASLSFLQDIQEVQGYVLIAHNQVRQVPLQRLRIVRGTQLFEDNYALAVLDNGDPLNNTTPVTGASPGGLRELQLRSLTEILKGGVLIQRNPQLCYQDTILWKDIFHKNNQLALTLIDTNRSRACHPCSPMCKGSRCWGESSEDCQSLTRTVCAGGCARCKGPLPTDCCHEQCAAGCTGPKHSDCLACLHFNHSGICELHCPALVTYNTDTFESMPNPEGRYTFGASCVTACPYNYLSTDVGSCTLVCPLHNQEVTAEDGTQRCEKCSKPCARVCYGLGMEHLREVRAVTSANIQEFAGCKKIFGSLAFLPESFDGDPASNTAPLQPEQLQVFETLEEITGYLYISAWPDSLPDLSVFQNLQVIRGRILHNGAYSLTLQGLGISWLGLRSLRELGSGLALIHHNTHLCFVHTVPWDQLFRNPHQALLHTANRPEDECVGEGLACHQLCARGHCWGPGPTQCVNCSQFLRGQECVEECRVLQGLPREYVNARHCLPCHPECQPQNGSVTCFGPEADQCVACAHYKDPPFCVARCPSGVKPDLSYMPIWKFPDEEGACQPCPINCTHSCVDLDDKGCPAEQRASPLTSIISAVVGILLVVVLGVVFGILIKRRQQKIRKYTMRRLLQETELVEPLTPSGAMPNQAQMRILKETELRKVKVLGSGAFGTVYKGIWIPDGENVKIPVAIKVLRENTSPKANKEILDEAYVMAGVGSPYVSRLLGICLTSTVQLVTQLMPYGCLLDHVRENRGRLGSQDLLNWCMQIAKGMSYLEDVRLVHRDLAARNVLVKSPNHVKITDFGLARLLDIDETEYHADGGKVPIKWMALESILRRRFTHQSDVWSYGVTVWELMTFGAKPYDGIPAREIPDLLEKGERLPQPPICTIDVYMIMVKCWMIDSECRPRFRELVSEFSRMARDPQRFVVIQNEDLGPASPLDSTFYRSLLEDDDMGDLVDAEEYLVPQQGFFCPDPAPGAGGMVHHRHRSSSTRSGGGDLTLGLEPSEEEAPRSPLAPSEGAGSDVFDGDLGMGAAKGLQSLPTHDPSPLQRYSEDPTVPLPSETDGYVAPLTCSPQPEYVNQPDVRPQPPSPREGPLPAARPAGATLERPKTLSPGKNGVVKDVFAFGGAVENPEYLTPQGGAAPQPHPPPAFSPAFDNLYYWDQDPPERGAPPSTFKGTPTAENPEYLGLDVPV

On to `CCCCC(=O)Nc1c(O)c2ccccc2[nH]c1=O`, for which the viability in test [1] was 95.5%; in test [3], 95.5% (inactive); in test [4], 108% (inactive); in test [5], 98.3% (inactive); in test [6] (setting [9]) it was 101%; in test [6] (setting [10]), 98.3%. For the same compound, the Her2 level in test [2] is 107% (inactive). The differential viability (reversal) in test [6] (H69AR cells + 2 uM doxorubicin) is -2.29% (inactive). In addition, the inhibition in test [7] was -6.93% (inactive); in test [8] it was -8.69% (inactive).
Take `CCN1CCN(c2nc(-c3cccnc3)nc3ccccc23)CC1`: the viability is 89% in test [1]; 89% (inactive) in test [3]; 101% (inactive) in test [4]; 88.6% (inactive) in test [5]; 91.5% in test [6] (setting [9]); 88.6% in test [6] (setting [10]). For the same compound, the Her2 level in test [2] is 94.5% (inactive). Moreover, in test [6] (H69AR cells + 2 uM doxorubicin), the differential viability (reversal) is -2.89% (inactive). For the same compound, the inhibition in test [7] is -3.16% (inactive); in test [8] it was -0.63% (inactive).
Turning to `COc1ccc(CN(C(=O)c2ccccc2OC)C2CCS(=O)(=O)C2)cc1` (stereo not given), the viability in test [1] is 95%; in test [3], 95% (inactive); in test [4] it was 115% (inactive); in test [5], 96.8% (inactive); in test [6] (setting [9]), 89.8%; in test [6] (setting [10]), 96.8%. Further, the Her2 level in test [2] was 90.5% (inactive). In test [6] (H69AR cells + 2 uM doxorubicin), the differential viability (reversal) was 7.03% (inactive). The inhibition in test [7] is -0.53% (inactive); in test [8], 9.34% (inactive).
In the case of `CC1CN(C2CCCCC2)c2nc3c(c(=O)[nH]c(=O)n3C)n2C1` (stereo not given), the viability in test [1] was 90.5%; in test [3], 90.5% (inactive); in test [4], 86.1% (inactive); in test [5], 82.2% (inactive); in test [6] (setting [9]), 84.4%; in test [6] (setting [10]) it was 82.2%. The Her2 level in test [2] was 95% (inactive). In addition, the differential viability (reversal) in test [6] (H69AR cells + 2 uM doxorubicin) is -2.19% (inactive). Besides, the figures for the inhibition in test [7] and in test [8] were -1.95% (inactive) and 7.3% (inactive), respectively.
With `Cc1nc2oc3c(NCc4ccccn4)ncnc3c2c2c1COC(C)(C)C2`, the viability is 90% in test [1]; 90% (inactive) in test [3]; 85.9% (inactive) in test [4]; 99.2% (inactive) in test [5]; 92.2% in test [6] (setting [9]); 99.2% in test [6] (setting [10]). The Her2 level in test [2] was 89% (inactive). Moreover, in test [6] (H69AR cells + 2 uM doxorubicin), the differential viability (reversal) is 7.06% (inactive). The inhibition is -4.4% (inactive) in test [7] and -1.59% (inactive) in test [8].
As for `CC1Cc2ccccc2N1C(=O)COC(=O)Cn1nnc(-c2ccccc2)n1` (stereo not given), the viability in test [1] is 110%; in test [3], 110% (inactive); in test [4] it was 88.5% (inactive); in test [5] it was 81% (inactive); in test [6] (setting [9]), 73.6%; in test [6] (setting [10]), 81%. In addition, the Her2 level in test [2] is 92.5% (inactive). For the same compound, in test [6] (H69AR cells + 2 uM doxorubicin), the differential viability (reversal) is 7.38% (inactive). Besides, the results for the inhibition in test [7] and in test [8] were -5.27% (inactive) and 3.65% (inactive), respectively.
On to `Cc1ccc2cc(C(c3nnnn3CC3CCCO3)N3CCc4ccccc4C3)c(=O)[nH]c2c1` (stereo not given), for which the viability in test [1] was 87%; in test [3], 87% (inactive); in test [4] it was 105% (inactive); in test [5] it was 100% (inactive); in test [6] (setting [9]) it was 102%; in test [6] (setting [10]) it was 100%. Moreover, in test [2], the Her2 level was 82% (inactive). For the same compound, the differential viability (reversal) in test [6] (H69AR cells + 2 uM doxorubicin) was -2.15% (inactive). Moreover, the inhibition in test [7] was -3.84% (inactive); in test [8] it was -6.83% (inactive).
For `COc1cc(Cn2c(-c3nonc3N)nc3ccccc32)ccc1C`, the viability in test [1] is 104%; in test [3], 104% (inactive); in test [4], 38.9% (inactive); in test [5] it was 17.8% (active); in test [6] (setting [9]), 47.1%; in test [6] (setting [10]), 17.8%. The Her2 level in test [2] is 71.5% (inactive). Further, the differential viability (reversal) in test [6] (H69AR cells + 2 uM doxorubicin) was -29.2% (inactive). Moreover, the inhibition in test [7] is -3.92% (inactive); in test [8], 1.59% (inactive).
As to `COc1c2ccoc2nc2c(OC)c(OCC(O)C(C)(C)O)ccc12` (stereo not given), the viability in test [1] was 100%; in test [3], 100% (inactive); in test [4], 94.4% (inactive); in test [5], 95.4% (inactive); in test [6] (setting [9]), 93.2%; in test [6] (setting [10]), 95.4%. Besides, the Her2 level in test [2] is 97.5% (inactive). Besides, the differential viability (reversal) in test [6] (H69AR cells + 2 uM doxorubicin) was 2.17% (inactive). Also, the inhibition is -2.8% (inactive) in test [7] and 3.39% (inactive) in test [8].
`OCc1nc2ccccc2n1CCCOc1ccccc1`: the viability in test [1] was 80.5%; in test [3], 80.5% (inactive); in test [4], 90.6% (inactive); in test [5] it was 103% (inactive); in test [6] (setting [9]), 85.9%; in test [6] (setting [10]), 103%. Besides, in test [2], the Her2 level is 102% (inactive). In test [6] (H69AR cells + 2 uM doxorubicin), the differential viability (reversal) is 16.7% (inactive). Further, the inhibition was -0.13% (inactive) in test [7] and -0.83% (inactive) in test [8].
Take `CC1CCC(NC(=O)C2CCN(c3cnccn3)CC2)CC1` (stereo not given): the viability is 96% in test [1]; 96% (inactive) in test [3]; 88.6% (inactive) in test [4]; 92.5% (inactive) in test [5]; 81.2% in test [6] (setting [9]); 92.5% in test [6] (setting [10]). Besides, the Her2 level in test [2] is 95% (inactive). Further, in test [6] (H69AR cells + 2 uM doxorubicin), the differential viability (reversal) was 11.3% (inactive). Moreover, the results for the inhibition in test [7] and in test [8] were -1.76% (inactive) and -2.7% (inactive), respectively.
For the compound `CCCCOC(=O)CSc1nc2c(cc1C#N)C(=O)CC(C)(C)C2`, the viability in test [1] was 87%; in test [3], 87% (inactive); in test [4], 91.2% (inactive); in test [5], 78.8% (inactive); in test [6] (setting [9]) it was 89.4%; in test [6] (setting [10]), 78.8%. The Her2 level in test [2] is 86% (inactive). In addition, in test [6] (H69AR cells + 2 uM doxorubicin), the differential viability (reversal) was -10.6% (inactive). Further, the inhibition in test [7] is -5.13% (inactive); in test [8], -2.73% (inactive).
For `COc1ccc(N(CC(=O)N2CCCCC2)S(=O)(=O)c2ccccc2)c(OC)c1`, the viability was 91% in test [1]; 91% (inactive) in test [3]; 91.9% (inactive) in test [4]; 86.5% (inactive) in test [5]; 89.1% in test [6] (setting [9]); 86.5% in test [6] (setting [10]). In addition, the Her2 level in test [2] was 94.5% (inactive). Also, the differential viability (reversal) in test [6] (H69AR cells + 2 uM doxorubicin) was -2.6% (inactive). Further, the values for the inhibition in test [7] and in test [8] were -1.03% (inactive) and -3.83% (inactive), respectively.
`Cn1c(SCc2ccccc2)nnc1C1CCCNC1` (stereo not given): the viability is 112% in test [1]; 112% (inactive) in test [3]; 103% (inactive) in test [4]; 90.8% (inactive) in test [5]; 94.8% in test [6] (setting [9]); 90.8% in test [6] (setting [10]). Besides, the Her2 level in test [2] was 106% (inactive). Also, in test [6] (H69AR cells + 2 uM doxorubicin), the differential viability (reversal) is -4.07% (inactive). Moreover, the inhibition in test [7] is 0% (inactive); in test [8], 0.17% (inactive).
Consider `CC(C)(C)c1ccc(OCC(=O)O)cc1`, for which the viability in test [1] was 102%; in test [3], 102% (inactive); in test [4] it was 108% (inactive); in test [5] it was 104% (inactive); in test [6] (setting [9]), 91%; in test [6] (setting [10]), 104%. For the same compound, the Her2 level in test [2] was 96.5% (inactive). Besides, in test [6] (H69AR cells + 2 uM doxorubicin), the differential viability (reversal) is 13.4% (inactive). In addition, the figures for the inhibition in test [7] and in test [8] were -5.73% (inactive) and 8.69% (inactive), respectively.

The viability is a read-out of living cells in per cent, often relative to untreated cells. The inhibition is the change of the read-out against control, counted positive when it falls.
